The record followed here is article PMC3390648 (The Journal of Biological Chemistry, 2012).

Ends that are not written are not given here.

Assay [1] concerns the target T1, human primase (Homo sapiens, UniProt P49642+P49643).
T1 sequence (P49643 1-462): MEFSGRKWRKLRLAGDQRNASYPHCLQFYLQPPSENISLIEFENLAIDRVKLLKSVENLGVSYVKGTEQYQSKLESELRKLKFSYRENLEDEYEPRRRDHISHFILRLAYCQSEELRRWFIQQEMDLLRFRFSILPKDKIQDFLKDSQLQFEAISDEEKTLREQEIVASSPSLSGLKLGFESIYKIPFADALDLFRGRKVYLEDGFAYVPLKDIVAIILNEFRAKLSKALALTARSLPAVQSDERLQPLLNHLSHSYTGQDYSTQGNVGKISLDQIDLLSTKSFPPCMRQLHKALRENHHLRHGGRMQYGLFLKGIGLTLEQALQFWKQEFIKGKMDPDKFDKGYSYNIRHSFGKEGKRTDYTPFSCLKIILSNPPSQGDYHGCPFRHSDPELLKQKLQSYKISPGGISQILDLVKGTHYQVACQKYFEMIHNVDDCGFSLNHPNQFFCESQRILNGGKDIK
T1 sequence (P49642 1-420 K72A/M73A partner): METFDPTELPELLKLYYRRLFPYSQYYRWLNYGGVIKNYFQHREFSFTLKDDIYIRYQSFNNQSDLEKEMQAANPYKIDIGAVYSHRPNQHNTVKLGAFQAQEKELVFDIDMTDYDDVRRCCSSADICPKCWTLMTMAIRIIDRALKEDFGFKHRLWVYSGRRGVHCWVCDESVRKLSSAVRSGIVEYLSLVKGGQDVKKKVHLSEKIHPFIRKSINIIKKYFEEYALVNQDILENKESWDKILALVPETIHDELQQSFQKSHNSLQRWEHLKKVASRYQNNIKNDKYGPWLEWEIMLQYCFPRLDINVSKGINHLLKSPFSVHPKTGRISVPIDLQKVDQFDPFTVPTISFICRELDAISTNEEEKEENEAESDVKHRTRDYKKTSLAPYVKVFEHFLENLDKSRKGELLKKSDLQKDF
The assay can be described thus: Fluorescence polarization. The format is binding. The conditions noted are these: 25 °C, 25 mM HEPES, pH 7.2, 250 mM KCl, 1 mM TCEP, 30 nM fluorescein-labeled peptide, mean of three independent experiments. The method, boiled down: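 Peptide was human pol α 1445–1462 (wild type or point mutant), synthesized with an N-terminal fluorescein. Human primase was His-Prim1(1–420; K72A/M73A) with Prim2(1–462), made in E. coli and purified by Co-NTA, heparin, TEV cleavage and gel filtration. Serial protein dilutions were read at λex 485/λem 520 nm, 200 flashes per well. Gain was set against fluorescein (35 mP). Curves were fitted by Monte Carlo fitting.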

In assay [2] the test system is other replisome components. The assay can be described thus: Immunoprecipitation and immunoblotting, replisome components. Conditions: diploid yeast, anti-HA beads, native cell extracts, immunoblotting; relative to wild-type Pol1. The class given is cell-based, Saccharomyces cerevisiae.
The subject of assay [3] is primase. The assay can be described thus: Immunoprecipitation from yeast extracts and mass spectrometry, primase. The class given is cell-based, Saccharomyces cerevisiae. The conditions noted are these: diploid yeast, anti-Myc beads, spectral counts. The procedure, abridged:
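Asynchronous diploid cultures were grown in YPD. Extracts were made from 250 ml of mid-log cells (2.5 × 10^9) with 100 mM potassium acetate. DNA was digested with 800 units of Benzonase for 30 min at 4 °C before capture on 9E10 magnetic beads. Each sample was run 1 cm into an SDS gel, cut into 10 bands, trypsin-digested and analysed by mass spectrometry.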

Assay [4] concerns B subunit Pol12. The assay can be described thus: Immunoprecipitation from yeast extracts and mass spectrometry, B subunit. The class given is cell-based, Saccharomyces cerevisiae. The conditions noted are these: diploid yeast, anti-Myc beads, spectral counts. The procedure, abridged:
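Diploid strains grown asynchronously in YPD (1% yeast extract, 2% peptone, 40 μg/ml adenine, 2% glucose). Extracts made from 250 ml mid-log culture (2.5 × 10^9 cells) with 100 mM potassium acetate, then Benzonase-digested (800 units, 30 min, 4 °C). Tagged protein immunoprecipitated on anti-Myc (9E10) magnetic beads. Eluate run 1 cm into SDS gel, cut into 10 bands, trypsin-digested, and analysed by mass spectrometry.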

The test system of assay [5] is Pol12. The assay can be described thus: Immunoprecipitation and immunoblotting, Pol12. The conditions noted are these: diploid yeast, anti-HA beads, native cell extracts, immunoblotting. The format is cell-based, Saccharomyces cerevisiae.
For assay [6], the system named is primase. The assay can be described thus: Immunoprecipitation and immunoblotting, primase. The format is cell-based, Saccharomyces cerevisiae. Conditions: diploid yeast, anti-HA beads, immunoblotting.
Assay [7] concerns S phase checkpoint pathway (Mec1). The assay can be described thus: Dependence of viability on S phase checkpoint. The class given is cell-based, Saccharomyces cerevisiae.
For assay [8], the system named is Pri1-Pri2 primase. The assay can be described thus: Analytical gel filtration, assembly with primase. The format is binding, yeast. Conditions: Superdex 200 10/300 GL, 14 μM complex, 25 mM HEPES, pH 7.2, 250 mM KCl, 5% glycerol, 0.5 mM TCEP; equimolar, 4 °C, 30 min. The procedure, abridged:
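Yeast primase Pri1(1–409)/His-Pri2(49–513) or the ΔCTD form Pri2(49–335), and Pol1 CTD(1263–1468)/His-Pol12(246–705), were expressed in E. coli Rosetta2(DE3). They were purified by Co-NTA, heparin, TEV tag cleavage and gel filtration. Equimolar partners were mixed for 30 min at 4 °C, and 100 μl was injected at 0.5 ml/min. Fractions were read by SDS-PAGE with Coomassie staining.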

In the case of “F1455A (GYSEVNLSKLAAGCAVKS; also: fluorescein label, position not given here)”, the level of binding result in assay [1] is “did not display a measurable level of binding”.

B1: Pol1-F1463A (protein)
chain: MSSKSEKLEKLRKLQAARNGTSIDDYEGDESDGDRIYDEIDEKEYRARKRQELLHDDFVVDDDGVGYVDRGVEEDWREVDNSSSDEDTGNLASKDSKRKKNIKREKDHQITDMLRTQHSKSTLLAHAKKSQKKSIPIDNFDDILGEFESGEVEKPNILLPSKLRENLNSSPTSEFKSSIKRVNGNDESSHDAGISKKVKIDPDSSTDKYLEIESSPLKLQSRKLRYANDVQDLLDDVENSPVVATKRQNVLQDTLLANPPSAQSLADEEDDEDSDEDIILKRRTMRSVTTTRRVNIDSRSNPSTSPFVTAPGTPIGIKGLTPSKSLQSNTDVATLAVNVKKEDVVDPETDTFQMFWLDYCEVNNTLILFGKVKLKDDNCVSAMVQINGLCRELFFLPREGKTPTDIHEEIIPLLMDKYGLDNIRAKPQKMKYSFELPDIPSESDYLKVLLPYQTPKSSRDTIPSDLSSDTFYHVFGGNSNIFESFVIQNRIMGPCWLDIKGADFNSIRNASHCAVEVSVDKPQNITPTTTKTMPNLRCLSLSIQTLMNPKENKQEIVSITLSAYRNISLDSPIPENIKPDDLCTLVRPPQSTSFPLGLAALAKQKLPGRVRLFNNEKAMLSCFCAMLKVEDPDVIIGHRLQNVYLDVLAHRMHDLNIPTFSSIGRRLRRTWPEKFGRGNSNMNHFFISDICSGRLICDIANEMGQSLTPKCQSWDLSEMYQVTCEKEHKPLDIDYQNPQYQNDVNSMTMALQENITNCMISAEVSYRIQLLTLTKQLTNLAGNAWAQTLGGTRAGRNEYILLHEFSRNGFIVPDKEGNRSRAQKQRQNEENADAPVNSKKAKYQGGLVFEPEKGLHKNYVLVMDFNSLYPSIIQEFNICFTTVDRNKEDIDELPSVPPSEVDQGVLPRLLANLVDRRREVKKVMKTETDPHKRVQCDIRQQALKLTANSMYGCLGYVNSRFYAKPLAMLVTNKGREILMNTRQLAESMNLLVVYGDTDSVMIDTGCDNYADAIKIGLGFKRLVNERYRLLEIDIDNVFKKLLLHAKKKYAALTVNLDKNGNGTTVLEVKGLDMKRREFCPLSRDVSIHVLNTILSDKDPEEALQEVYDYLEDIRIKVETNNIRIDKYKINMKLSKDPKAYPGGKNMPAVQVALRMRKAGRVVKAGSVITFVITKQDEIDNAADTPALSVAERAHALNEVMIKSNNLIPDPQYYLEKQIFAPVERLLERIDSFNVVRLSEALGLDSKKYFRREGGNNNGEDINNLQPLETTITDVERFKDTVTLELSCPSCDKRFPFGGIVSSNYYRVSYNGLQCKHCEQLFTPLQLTSQIEHSIRAHISLYYAGWLQCDDSTCGIVTRQVSVFGKRCLNDGCTGVMRYKYSDKQLYNQLLYFDSLFDCEKNKKQELKPIYLPDDLDYPKEQLTESSIKALTEQNRELMETGRSVVQKYLNDCGRRYVDMTSIADFMLN
modifications: left off: 9MYC, end not stated, kept
With B1, the “co-purification with other replisome components” value in assay [2] is recorded as “slightly weaker than for wild-type Pol1”. For the same molecule, in assay [3], the co-purification with primase entry is given as “neither of the mutated alleles of Pol1 co-purified with primase”. Besides, the “association with B subunit Pol12” value in assay [4] is on record as “as efficiently as wild-type Pol1”. In addition, in assay [5], the “association with Pol12” value is reported as “all associated equally well with Pol12”. For the same molecule, the “interaction with primase, native cell extracts” value in assay [6] (native extracts) is on record as “neither of the mutated forms interacted with primase”. For the same molecule, the “interaction with primase, formaldehyde-treated cells” value in assay [6] (cells treated with 1% formaldehyde, 25 min, 24 °C) is on record as “neither of the mutated forms interacted with primase”. Moreover, the “dependence for survival on checkpoint kinases” value in assay [7] (Mec1 and Rad53, data not shown) is “dependence for survival on the checkpoint kinases Mec1 and Rad53”. Also, in assay [7] (pol1-F1463A combined with mec1Δ (SML1 deleted)), the “survival in combination with mec1Δ” value is reported as “die after a couple of rounds of cell division”. Besides, the “dependence of viability on checkpoint kinase” value in assay [7] (sml1Δ mec1Δ background) was “completely dependent upon the Mec1 checkpoint kinase”.

B2: CTD-Pol12: yeast Pol1 (1263–1468) with His-tagged Pol12 (246–705) (protein)
chain 1: NLQPLETTITDVERFKDTVTLELSCPSCDKRFPFGGIVSSNYYRVSYNGLQCKHCEQLFTPLQLTSQIEHSIRAHISLYYAGWLQCDDSTCGIVTRQVSVFGKRCLNDGCTGVMRYKYSDKQLYNQLLYFDSLFDCEKNKKQELKPIYLPDDLDYPKEQLTESSIKALTEQNRELMETGRSVVQKYLNDCGRRYVDMTSIFDFMLN
chain 2: KFRTMRQNLQEASDVLDDQIESFTKIIQNHYKLSPNDFADPTIQSQSEIYAVGRIVPDSPTYDKFLNPESLSLETSRMGGVGRRVRLDLSQVNELSFFLGQIVAFKGKNANGDYFTVNSILPLPYPNSPVSTSQELQEFQANLEGSSLKVIVTCGPYFANDNFSLELLQEFIDSINNEVKPHVLIMFGPFIDITHPLIASGKLPNFPQFKTQPKTLDELFLKLFTPILKTISPHIQTVLIPSTKDAISNHAAYPQASLIRKALQLPKRNFKCMANPSSFQINEIYFGCSNVDTFKDLKEVIKGGTTSSRYRLDRVSEHILQQRRYYPIFPGSIRTRIKPKDVSTKKETNDMESKEEKVYEHISGADLDVSYLGLTEFVGGFSPDIMIIPSELQHFARVVQNVVVINPGRFIRATGNRGSYAQITVQCPDLEDGKLTLVEGEEPVYLHNVWKRARVDLIAS
modifications: left off: His tag, end not stated, cleaved
On to B2, for which the “complex formation with primase” value in assay [8] is given as “eluted as a single peak”.
